Measurements: ChEMBL document CHEMBL4052595, “Application of Residual Dipolar Couplings and Selective Quantitative NOE to Establish the Structures of Tetranortriterpenoids from Xylocarpus rumphii” (J Nat Prod, 2017)
Activity calls are given as the source filed them.

Experiments:
Type in all cases: functional, cell-based
BT-549 = assay: Growth inhibition of human BT549 cells at 10^-5 M incubated for 48 hrs by sulforhodamine B assay
Method in brief: (§1)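 Run in the NCI59 one-dose cell-line screen, with each compound tested at a single concentration of 1 × 10−5 M.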

T47D = assay: Growth inhibition of human T47D cells at 10^-5 M incubated for 48 hrs by sulforhodamine B assay
Method in brief: (§2)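 Tested at a single concentration of 1 × 10−5 M as part of the NCI59 cell-line one-dose screen.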

Hs-578T = assay: Growth inhibition of human Hs 578T cells at 10^-5 M incubated for 48 hrs by sulforhodamine B assay; method in brief: as §1
MCF7 = assay: Growth inhibition of human MCF7 cells at 10^-5 M incubated for 48 hrs by sulforhodamine B assay; method in brief: as §1
MDA-MB-231 = assay: Growth inhibition of human MDA-MB-231 cells at 10^-5 M incubated for 48 hrs by sulforhodamine B assay; method in brief: as §1
DU-145 = assay: Growth inhibition of human DU145 cells at 10^-5 M incubated for 48 hrs by sulforhodamine B assay; method in brief: as §1
UO-31 = assay: Growth inhibition of human UO31 cells at 10^-5 M incubated for 48 hrs by sulforhodamine B assay; method in brief: as §2
PC-3 = assay: Growth inhibition of human PC3 cells at 10^-5 M incubated for 48 hrs by sulforhodamine B assay; method in brief: as §1
SN12C = assay: Growth inhibition of human SN12C cells at 10^-5 M incubated for 48 hrs by sulforhodamine B assay; method in brief: as §1
TK-10 = assay: Growth inhibition of human TK10 cells at 10^-5 M incubated for 48 hrs by sulforhodamine B assay; method in brief: as §2
RXF 393 = assay: Growth inhibition of human RXF393 cells at 10^-5 M incubated for 48 hrs by sulforhodamine B assay; method in brief: as §1
ACHN = assay: Growth inhibition of human ACHN cells at 10^-5 M incubated for 48 hrs by sulforhodamine B assay; method in brief: as §1
CAKI-1 = assay: Growth inhibition of human Caki1 cells at 10^-5 M incubated for 48 hrs by sulforhodamine B assay; method in brief: as §1
A498 = assay: Growth inhibition of human A498 cells at 10^-5 M incubated for 48 hrs by sulforhodamine B assay; method in brief: as §1
786-0 = assay: Growth inhibition of human 786-0 cells at 10^-5 M incubated for 48 hrs by sulforhodamine B assay; method in brief: as §1
NCI/ADR-RES = assay: Growth inhibition of human NCI/ADR-RES cells at 10^-5 M incubated for 48 hrs by sulforhodamine B assay; method in brief: as §1
SK-OV-3 = assay: Growth inhibition of human SKOV3 cells at 10^-5 M incubated for 48 hrs by sulforhodamine B assay; method in brief: as §1
OVCAR-8 = assay: Growth inhibition of human OVCAR8 cells at 10^-5 M incubated for 48 hrs by sulforhodamine B assay; method in brief: as §1
OVCAR-4 = assay: Growth inhibition of human OVCAR4 cells at 10^-5 M incubated for 48 hrs by sulforhodamine B assay; method in brief: as §1
OVCAR-5 = assay: Growth inhibition of human OVCAR5 cells at 10^-5 M incubated for 48 hrs by sulforhodamine B assay; method in brief: as §1
IGROV-1 = assay: Growth inhibition of human IGROV1 cells at 10^-5 M incubated for 48 hrs by sulforhodamine B assay; method in brief: as §1
OVCAR-3 = assay: Growth inhibition of human OVCAR3 cells at 10^-5 M incubated for 48 hrs by sulforhodamine B assay; method in brief: as §1
UACC-62 = assay: Growth inhibition of human UACC62 cells at 10^-5 M incubated for 48 hrs by sulforhodamine B assay; method in brief: as §2
SK-MEL-5 = assay: Growth inhibition of human SK-MEL-5 cells at 10^-5 M incubated for 48 hrs by sulforhodamine B assay; method in brief: as §1
UACC-257 = assay: Growth inhibition of human UACC257 cells at 10^-5 M incubated for 48 hrs by sulforhodamine B assay; method in brief: as §2
SK-MEL-28 = assay: Growth inhibition of human SK-MEL-28 cells at 10^-5 M incubated for 48 hrs by sulforhodamine B assay; method in brief: as §1
MDA-MB-435 = assay: Growth inhibition of human MDA-MB-435 cells at 10^-5 M incubated for 48 hrs by sulforhodamine B assay; method in brief: as §1
SK-MEL-2 = assay: Growth inhibition of human SK-MEL-2 cells at 10^-5 M incubated for 48 hrs by sulforhodamine B assay; method in brief: as §1
M14 = assay: Growth inhibition of human M14 cells at 10^-5 M incubated for 48 hrs by sulforhodamine B assay; method in brief: as §1
U-251 = assay: Growth inhibition of human U251 cells at 10^-5 M incubated for 48 hrs by sulforhodamine B assay; method in brief: as §2
LOX IMVI = assay: Growth inhibition of human LOXIMVI cells at 10^-5 M incubated for 48 hrs by sulforhodamine B assay; method in brief: as §1
SNB-19 = assay: Growth inhibition of human SNB19 cells at 10^-5 M incubated for 48 hrs by sulforhodamine B assay; method in brief: as §1
SNB-75 = assay: Growth inhibition of human SNB75 cells at 10^-5 M incubated for 48 hrs by sulforhodamine B assay; method in brief: as §1
SF-539 = assay: Growth inhibition of human SF539 cells at 10^-5 M incubated for 48 hrs by sulforhodamine B assay; method in brief: as §1
SF-268 = assay: Growth inhibition of human SF268 cells at 10^-5 M incubated for 48 hrs by sulforhodamine B assay; method in brief: as §1
SF-295 = assay: Growth inhibition of human SF295 cells at 10^-5 M incubated for 48 hrs by sulforhodamine B assay; method in brief: as §1
SW-620 = assay: Growth inhibition of human SW620 cells at 10^-5 M incubated for 48 hrs by sulforhodamine B assay; method in brief: as §2
HT-29 = assay: Growth inhibition of human HT-29 cells at 10^-5 M incubated for 48 hrs by sulforhodamine B assay; method in brief: as §1
KM12 = assay: Growth inhibition of human KM12 cells at 10^-5 M incubated for 48 hrs by sulforhodamine B assay; method in brief: as §1
HCT-116 = assay: Growth inhibition of human HCT116 cells at 10^-5 M incubated for 48 hrs by sulforhodamine B assay; method in brief: as §1
HCT-15 = assay: Growth inhibition of human HCT15 cells at 10^-5 M incubated for 48 hrs by sulforhodamine B assay; method in brief: as §1
HCC 2998 = assay: Growth inhibition of human HCC2998 cells at 10^-5 M incubated for 48 hrs by sulforhodamine B assay; method in brief: as §1
NCI-H522 = assay: Growth inhibition of human NCI-H522 cells at 10^-5 M incubated for 48 hrs by sulforhodamine B assay; method in brief: as §1
COLO 205 = assay: Growth inhibition of human COLO205 cells at 10^-5 M incubated for 48 hrs by sulforhodamine B assay; method in brief: as §1
NCI-H460 = assay: Growth inhibition of human NCI-H460 cells at 10^-5 M incubated for 48 hrs by sulforhodamine B assay; method in brief: as §1
NCI-H23 = assay: Growth inhibition of human NCI-H23 cells at 10^-5 M incubated for 48 hrs by sulforhodamine B assay; method in brief: as §1
NCI-H322M = assay: Growth inhibition of human NCI-H322M cells at 10^-5 M incubated for 48 hrs by sulforhodamine B assay; method in brief: as §1
NCI-H226 = assay: Growth inhibition of human NCI-H226 cells at 10^-5 M incubated for 48 hrs by sulforhodamine B assay; method in brief: as §1
HOP-62 = assay: Growth inhibition of human HOP62 cells at 10^-5 M incubated for 48 hrs by sulforhodamine B assay; method in brief: as §1
HOP-92 = assay: Growth inhibition of human HOP92 cells at 10^-5 M incubated for 48 hrs by sulforhodamine B assay; method in brief: as §1
A549 = assay: Growth inhibition of human A549/ATCC cells at 10^-5 M incubated for 48 hrs by sulforhodamine B assay; method in brief: as §1
EKVX = assay: Growth inhibition of human EKVX cells at 10^-5 M incubated for 48 hrs by sulforhodamine B assay; method in brief: as §1
SR = assay: Growth inhibition of human SR cells at 10^-5 M incubated for 48 hrs by sulforhodamine B assay; method in brief: as §1
MOLT-4 = assay: Growth inhibition of human MOLT4 cells at 10^-5 M incubated for 48 hrs by sulforhodamine B assay; method in brief: as §1
RPMI-8226 = assay: Growth inhibition of human RPMI8226 cells at 10^-5 M incubated for 48 hrs by sulforhodamine B assay; method in brief: as §1
K562 = assay: Growth inhibition of human K562 cells at 10^-5 M incubated for 48 hrs by sulforhodamine B assay; method in brief: as §1
CCRF-CEM = assay: Growth inhibition of human CCRF-CEM cells at 10^-5 M incubated for 48 hrs by sulforhodamine B assay; method in brief: as §1
HL-60(TB) = assay: Growth inhibition of human HL-60(TB) cells at 10^-5 M incubated for 48 hrs by sulforhodamine B assay
Method in brief: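 Run in the NCI59 cell-line one-dose screen, with each compound tested at a single concentration of 1 × 10−5 M.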

Measured: growth inhibition (GI)

CC[C@H](C)C(=O)O[C@@H]1[C@@H]2[C@@H](OC(=O)[C@@H](C)CC)[C@@]34O[C@]2(O)[C@@](C)([C@@H](CC(=O)OC)C1(C)C)[C@H]3CC[C@]1(C)C4=CC(=O)O[C@H]1C1=CC(O)OC1=O (stereo partly drawn)
inactive: all assays above
